Shown are actives, neighbours in structure and some others; about 1.1% of the full set was active somewhere.
Furin inh = blocks human furin protease activity. P09958. purified furin, fluorogenic substrate cleavage. inhibition, % at 20 µM or 30 µM. actives 0.061% (n = 220,000). AID 463115; in the data active means inhibition above about 25%
Target sequence (P09958 108-714 limits assumed): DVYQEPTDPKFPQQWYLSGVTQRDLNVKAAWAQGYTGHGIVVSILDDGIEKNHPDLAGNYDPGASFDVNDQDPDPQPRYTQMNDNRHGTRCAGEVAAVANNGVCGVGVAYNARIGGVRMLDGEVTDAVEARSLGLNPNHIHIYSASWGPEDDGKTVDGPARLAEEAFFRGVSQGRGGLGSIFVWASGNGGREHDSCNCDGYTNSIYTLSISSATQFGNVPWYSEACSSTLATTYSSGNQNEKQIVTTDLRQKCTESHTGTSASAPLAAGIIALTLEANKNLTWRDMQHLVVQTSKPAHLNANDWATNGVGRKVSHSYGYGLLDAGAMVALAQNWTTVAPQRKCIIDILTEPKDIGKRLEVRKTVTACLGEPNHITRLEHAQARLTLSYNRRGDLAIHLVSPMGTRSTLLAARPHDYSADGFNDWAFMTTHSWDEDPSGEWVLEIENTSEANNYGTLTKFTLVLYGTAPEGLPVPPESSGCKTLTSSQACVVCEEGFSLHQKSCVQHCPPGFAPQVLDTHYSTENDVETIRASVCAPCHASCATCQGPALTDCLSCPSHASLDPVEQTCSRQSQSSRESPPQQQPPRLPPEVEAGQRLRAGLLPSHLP
Thrombin inh = blocks human thrombin protease activity; alpha-thrombin, Boc-VPR-AMC fluorogenic substrate cleavage; inhibition, % at 5 µM; actives 0.26% (n = 220,000); AID 1046;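 active means inhibition at or above 40%; inactive means inhibition below 40%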
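Test system: human alpha-thrombin; medium: pH 7.5 Tris-saline with Tween 20; times: reaction at room temperature; signal: AMC fluorescence at 355 nm excitation and 460 nm emission; also added: Boc-VPR-AMC substrate, 15 µM final; dosing: one concentration per compound, 5 µM, with 0.2% DMSO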
FXIa inh 1536 = factor XIa (human) inhibition | P03951 | purified FXIa, Boc-Glu-Ala-Arg-AMC fluorogenic substrate | inhibition, % at 5 µM | actives 0.14% (n = 220,000) | AID 798;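 active means inhibition of at least 40%; inactive means inhibition below 40%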;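 further: fluorescence of freed AMC excited at 355 nm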
hK5 inh = inhibitors of human kallikrein 5. inhibition, % at 5 µM. recombinant hK5, fluorogenic AMC substrate cleavage. actives 0.59% (n = 210,000). Q9Y337;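 active means inhibition of 40% or more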
FXIIa inh = factor XIIa (human) inhibition. purified FXIIa, Boc-QGR-AMC fluorogenic substrate, 2 h. AID 800. inhibition, % at 5 µM. actives 0.3% (n = 220,000); in the data active means inhibition above about 40%
Hits are given with their value; 0 = inactive.

SMILES	Furin inh	Thrombin inh	FXIa inh 1536	hK5 inh	FXIIa inh
Cc1nc2ccccc2n1C1CCN(Cc2nnnn2CCc2ccccc2)CC1	0	0	0	0	43
CN(C)C(=O)Oc1ccc2ccccc2c1Cl	0	0	0	0	0
Clc1ccc2c(N3CCNCC3)ccnc2c1	0	0	0	41	0
COc1ccc(C(=O)O/N=C(/C(N)=O)P(=O)(OC(C)C)OC(C)C)cc1	0	0	0	0	0
CN(C(=O)Oc1cccc2cccnc12)c1ccccc1	0	0	0	0	44
COc1cc2c(cc1/C=C/[N+](=O)[O-])OCO2	0	0	42	40	0
C/C(=N\Nc1ccccc1)c1c(O)n(C)c(=O)n(C)c1=O	0	0	0	0	0
Cc1ccc(C2C(S(C)(=O)=O)=C(O)C(=O)N2c2ccccc2)cc1 (stereo not given) (tested in a mixture with another compound)	0	0	0	44	0
CCc1c(C)nc(N)nc1N1N=C1SCC#N	0	0	0	0	58
Cc1ccc2c(c1)C1CN(C)CCC1N2C(=O)c1cccnc1Cl (stereo not given)	0	0	0	0	0
O=C(C1CC(c2ccc(F)cc2)=NO1)N1CCC2(CC1)OCCO2 (stereo not given)	0	0	0	0	0
CCCCN1C(=O)NC(=O)C2(Cc3c(nc4c(C)cccn4c3=O)N3CCc4ccccc4C32)C1=O (stereo not given)	0	0	0	0	0
CCN(CC)C(=O)c1ccc(NC(=O)COc2ccccc2F)cc1	0	0	0	0	0
CC1CCCN(CC(=O)N2CCCc3ccccc32)C1 (stereo not given)	0	0	0	87	0
OC1(c2ccccc2F)CC2CCC(C1)N2CCN1CCOCC1 (stereo not given)	0	0	0	55	0
COC(=O)c1ccccc1-n1c(C)nc2ccccc2c1=O	0	0	0	82	0
Oc1ccc2c3c1O[C@H]1c4oc5ccccc5c4C[C@@]4(O)[C@@H](C2)N(CC2CC2)CC[C@]314	0	0	0	0	0
CC(NCC#Cc1ccccc1)C(O)c1ccccc1 (stereo not given)	0	0	0	0	0
CN1/C(=C\C=C2C(=O)NC(=O)NC2=O)C(C)(C)c2ccccc21	28	0	0	0	0
CCCCCCCC(=O)NC(Oc1ccccc1[N+](=O)[O-])C(Cl)(Cl)Cl (stereo not given)	0	0	0	0	0
OCC#CC[N+]1(CC#Cc2ccccc2)CCOCC1	0	0	0	78	0
CC(=O)OC1C2CCCC1C(N1CCCC1)CC2 (stereo not given)	0	0	0	0	0
CN1CCN(c2ncnc3ccc(Br)cc23)CC1	0	0	0	0	0
CN1c2ccc([N+](=O)[O-])cc2CC2(C(=O)NC(=O)N(c3ccc(Br)cc3)C2=O)C1c1ccccc1 (stereo not given)	0	0	0	0	0
O=C(c1ccccc1)c1cn(CC(=O)N2CCCc3ccccc32)c2ccccc12	0	0	0	0	0
SMILES	Furin inh	Thrombin inh	FXIa inh 1536	hK5 inh	FXIIa inh
CNC(=O)Oc1cccc2ccccc12	0	0	0	42	0
O=C(C1CC(c2ccc(Cl)c(Cl)c2)=NO1)N1CCC2(CC1)OCCO2 (stereo not given)	0	0	0	0	48
O=C1NC(=S)N(C2CC2)C(=O)/C1=C/c1ccc2c(c1)CCN2CCCCl	0	0	0	0	43
O=C(O)c1ccc(N=Cc2c(O)n(Cc3ccc(F)cc3)c(=O)[nH]c2=O)cc1	0	0	0	0	41
O=[N+]([O-])c1ccc(N2CCNCC2)c(Cl)c1	0	0	0	0	0
O=C1CC(c2cccnc2)=NN1c1ccccc1	0	0	0	0	0
CN1CCN(c2ncnc(Cl)c2N)CC1	0	0	0	0	103
Cc1onc(-c2c(Cl)cccc2Cl)c1C(=O)Nc1ccc2c(C(F)(F)F)cc(=O)oc2c1	0	0	0	0	0
CCC(=O)c1c(O)n(C2CCCCCC2)c(=O)[nH]c1=O	0	0	0	46	0

Assay outcomes: PubChem BioAssay, several laboratories
